# Measurements gathered from unrelated publications.
# Lines come from different studies, so protocols differ.
# Target: Serine/threonine-protein kinase SBK1 (SBK1, Homo sapiens, UniProt Q52WX2)
SMILES,observed,method,tested at,remaining binding
Cc1cc(NC(=O)c2cccc(S(F)(F)(F)(F)F)c2)cc(-n2ccn3nc(-c4cccnc4)cc23)c1,cell-free assay,competition with immobilised ligand,1 µM,100%
N[C@@H]1CCN(c2nccc(-c3cnn4ncccc34)n2)C1,binding,,1 µM,94%
C[C@@H](c1ccc(-n2cnc3c(N)ncnc32)cc1)N1CCc2nn(C)c(Cc3ccccc3)c2C1=O,binding,competition with immobilised ligand,0.1 µM,69%
C=CC(=O)N1CCC(C(=O)NCC(=O)N2CCN(c3nc(-c4cnc(N)nc4C(F)F)nc(N4CCOCC4)n3)CC2)CC1,binding,competition with immobilised ligand,1 µM,100%
Cc1cnc(Nc2ccc(C(=O)N3CCC(N4CCCC4)CC3)cc2)nc1-c1cc2ccccc2s1,binding,competition with immobilised ligand,1 µM,51%
c1cnn2ncc(-c3ccnc(N4CCC45COC5)n3)c2c1,binding,,1 µM,65%
O=C(NCC1CCOCC1)c1n[nH]cc1NC(=O)c1c(F)cccc1F,binding,competition with immobilised ligand,1 µM,70%
CCCOc1ccc([C@H]2[C@H](C(=O)O)[C@@H](c3ccc4c(c3)OCO4)CN2CC(=O)Nc2c(CC)cccc2CC)cc1,cell-free assay,competition with immobilised ligand,1 µM,78%
COc1cnc(Nc2cccc(S(N)(=O)=O)c2)nc1N1CCN(c2ccccc2)C(=O)C1,binding,competition with immobilised ligand,1 µM,61%
O=C(c1ccc(Nc2nccc(-c3cc4ccccc4s3)n2)cc1)N1CCC(N2CCCC2)CC1,binding,competition with immobilised ligand,1 µM,88%
CCCCN(CCCC)C(=O)CN1C[C@H](c2cc(OC)c3c(c2)OCO3)[C@@H](C(=O)O)[C@@H]1CC(C)(C)CCC,cell-free assay,competition with immobilised ligand,1 µM,76.5%
COc1cnc(Nc2cccc(S(N)(=O)=O)c2)nc1N1CCN(c2ccccc2)CC1,binding,competition with immobilised ligand,1 µM,96%
FC(F)(F)Oc1cccc(-c2cnc3ccc(-c4ccncc4)nn23)c1,binding,competition with immobilised ligand,5 µM,85%
CCC(=O)N[C@H]1CC[C@@H](C(=O)N(C)c2ccc(-c3nc4ccccc4o3)cc2)C1,cell-free assay,competition with immobilised ligand,1 µM,94%
C[C@H]1CCN(c2nccc(-c3cnn4ncccc34)n2)C1,binding,,1 µM,78%
CC(=O)c1c(NS(C)(=O)=O)c2cc(-c3ccc(Cl)cc3)c(-c3ccc(Cl)cc3Cl)nc2n(C)c1=O,cell-free assay,competition with immobilised ligand,1 µM,77%
COc1ccnn2ncc(-c3ccnc(N(C)C)n3)c12,binding,,1 µM,100%
O=C(NCCCN1CCOCC1)c1ccc(Nc2nccc(-c3cc4ccccc4s3)n2)cc1,binding,competition with immobilised ligand,1 µM,71%
CN(C)c1ncc(F)c(-c2cnn3ncccc23)n1,binding,,1 µM,66%
COc1ncc2cc3ccccc3nc2c1C#N,cell-free assay,competition with immobilised ligand,5 µM,82%
CN(C)c1nccc(-c2cnn3ncccc23)n1,binding,,1 µM,100%
Cc1c[nH]c2nccc(Oc3c(F)cc(Nc4cc(Cl)nc(N)n4)cc3F)c12,cell-free assay,competition with immobilised ligand,0.1 µM,94%
